Assay results taken from ChEMBL document CHEMBL4049388, “Facile and efficient access to Androsten-17-(1',3',4')-pyrazoles and Androst-17β-(1',3',4')-pyrazoles via Vilsmeier reagents, and their antiproliferative activity evaluation in vitro” (Eur J Med Chem, 2017).

How the values were obtained:
MCF7 = assay: Cytotoxicity against human MCF7 cells assessed as growth inhibition at 10 uM after 72 hrs by SRB assay relative to control; format: functional; conditions: MCF7, 72 h, read-out: GI
Method in brief: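 SRB single-dose screen at 10 μM on 293T, A549, Hela and MCF-7 cells. Results reported as percent inhibitory ratio (mean ± SD).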

HEK-293T = assay: Cytotoxicity against human 293T cells after 72 hrs by SRB assay; format: cell-based
Method in brief: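 SRB assay on 293T, A549, Hela and MCF-7 cells, with cisplatin as reference control. IC50 calculated for each compound from triplicate assays.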

HeLa [1] = assay: Induction of apoptosis in human HeLa cells after 48 hrs by Hoechst 33342 staining based fluorescence microscopic method; format: functional, cell-based
Method in brief: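 Hela cells seeded at 10^6 per well on cover slips and incubated 16 h. Then exposed 48 h at 2.5, 5.0 or 7.5 μM, DMSO negative control. Cells fixed in 4% paraformaldehyde for 15 min, washed in PBS, stained with Hoechst 33342 for 10 min. Nuclear morphology viewed by fluorescence microscopy, ex 350 nm / em 460 nm.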

HeLa [2] = assay: Induction of apoptosis in human HeLa cells assessed as gated cells at necrotic stage at 2.5 uM after 24 hrs by Annexin-V-FITC/propidium iodide staining based flow cytometry (reference value: 0.05%); format: functional
Method in brief: (§1)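 Hela cells seeded at 10^6 per well and stabilized 24 h at 37 °C, 5% CO2. Then treated 24 h at 2.5, 5.0 or 7.5 μM, DMSO negative control. Cells washed in cold PBS, resuspended at 1×10^6 cells/mL in cold binding buffer, stained with annexin V-FITC then PI for 15 min in dark, analysed by flow cytometry.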

HeLa [3] = assay: Induction of apoptosis in human HeLa cells assessed as gated cells at late apoptotic stage at 2.5 uM after 24 hrs by Annexin-V-FITC/propidium iodide staining based flow cytometry (reference value: 0.03%); format: functional; method in brief: as §1
HeLa [4] = assay: Induction of apoptosis in human HeLa cells assessed as gated cells at early apoptotic stage at 2.5 uM after 24 hrs by Annexin-V-FITC/propidium iodide staining based flow cytometry (reference value: 0.04%); format: functional; method in brief: as §1
HeLa [5] = assay: Induction of apoptosis in human HeLa cells assessed as total cells at viable stage at 2.5 uM after 24 hrs by Annexin-V-FITC/propidium iodide staining based flow cytometry (reference value: 96.16%); format: functional; method in brief: as §1
HeLa [6] = assay: Induction of apoptosis in human HeLa cells assessed as gated cells at necrotic stage at 5 uM after 24 hrs by Annexin-V-FITC/propidium iodide staining based flow cytometry (reference value: 0.05%); format: functional; method in brief: as §1
HeLa [7] = assay: Induction of apoptosis in human HeLa cells assessed as gated cells at early apoptotic stage at 5 uM after 24 hrs by Annexin-V-FITC/propidium iodide staining based flow cytometry (reference value: 0.04%); format: functional; method in brief: as §1
HeLa [8] = assay: Induction of apoptosis in human HeLa cells assessed as total cells at necrotic stage at 5 uM after 24 hrs by Annexin-V-FITC/propidium iodide staining based flow cytometry (reference value: 0.05%); format: functional; method in brief: as §1
HeLa [9] = assay: Induction of apoptosis in human HeLa cells assessed as gated cells at late apoptotic stage at 7.5 uM after 24 hrs by Annexin-V-FITC/propidium iodide staining based flow cytometry (reference value: 0.03%); format: functional; method in brief: as §1
HeLa [10] = assay: Induction of apoptosis in human HeLa cells assessed as total cells at necrotic stage at 7.5 uM after 24 hrs by Annexin-V-FITC/propidium iodide staining based flow cytometry (reference value: 0.05%); format: functional; method in brief: as §1
HeLa [11] = assay: Induction of apoptosis in human HeLa cells assessed as total cells at late apoptotic stage at 7.5 uM after 24 hrs by Annexin-V-FITC/propidium iodide staining based flow cytometry (reference value: 0.03%); format: functional; method in brief: as §1
HeLa [12] = assay: Cell cycle arrest in human HeLa cells assessed as accumulation at G1 phase at 2.5 uM after 24 hrs by propidium iodide staining based flow cytometry (reference value: 56.72%); format: functional
HeLa [13] = assay: Cell cycle arrest in human HeLa cells assessed as accumulation at S phase at 5 uM after 24 hrs by propidium iodide staining based flow cytometry (reference value: 18.92%); format: functional

With `CCNCc1cn(-c2ccccc2)nc1C1=CC[C@H]2[C@@H]3CC=C4C[C@@H](O)CC[C@]4(C)[C@H]3CC[C@]12C` the inhibition of growth at 10 µM (MCF7) was 89.3%, the IC50 (HEK-293T) was 870 nM and the Activity (HeLa [1]) was “Dose-dependent effect”. For the same compound, the Activity (HeLa [2]) was 1.31%, the Activity (HeLa [3]) was 0.16% and the Activity (HeLa [4]) was 0.59%. For the same compound, the Activity (HeLa [5]) was 95.73%, the Activity (HeLa [6]) was 3.79% and the Activity (HeLa [7]) was 2.41%. For the same compound, the Activity (HeLa [8]) was 3.26%, the Activity (HeLa [9]) was 1.01% and the Activity (HeLa [10]) was 2.79%. The Activity (HeLa [11]) was 0.9%, the Activity (HeLa [12]) was 51.99% and the Activity (HeLa [13]) was 24.34%.
